Experimental data as given in ChEMBL document CHEMBL4270638, “Sulfonyl-containing phenyl-pyrrolyl pentane analogues: Novel non-secosteroidal vitamin D receptor modulators with favorable physicochemical properties, pharmacokinetic properties and anti-tumor activity” (Eur J Med Chem, 2018).
The source made the active and inactive calls. The rule behind the calls is not given here.

Tests used:
MCF7 [1] = test: Antiproliferative activity against human MCF7 cells after 24 hrs by MTT assay; format: functional, cell-based; settings: MCF7, 24 h
MCF7 [2] = test: Induction of apoptosis in human MCF7 cells expressing scrambled siRNA assessed as necrotic cells at 1 uM after 24 hrs by Annexin-V-FITC/propidium iodide staining based flow cytometry (reference value: 0.16%); format: functional
MCF7 [3] = test: Induction of apoptosis in human MCF7 cells expressing VDR siRNA assessed as early apoptotic cells at 1 uM after 24 hrs by Annexin-V-FITC/propidium iodide staining based flow cytometry (reference value: 0.49%); format: functional
BXPC-3 = test: Antiproliferative activity against human BxPC3 cells after 24 hrs by MTT assay; format: functional, cell-based; settings: BXPC-3, 24 h
Mus musculus = test: Toxicity in Balb/c nude mouse xenografted with human MCF7 cells assessed as effect on body weight at 10 mg/kg, ip administered three times a week for three weeks starting from day 7 after tumor cell inoculation; format: organism-based; settings: in vivo
Method in brief: (§1)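 […] BALB/c-nu mice, 10 weeks old. 1×10^7 MCF-7 cells injected into the left fourth mammary fat pad; dosing began at about 50 mm3 tumour volume (day 7), n = 5 per group. Dosed ip at 10 mg/kg in ethanol/EL/saline 1:1:18, three times weekly for three weeks. Tumour volume by calipers = length × width² × 0.5; tumour weight and body weight recorded.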

[4] = AUC in Sprague-Dawley rat at 5 mg/kg, iv by HPLC method; format: ADME, organism-based; settings: in vivo
Method in brief: (§2)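 Male Sprague-Dawley rats, 180–220 g, n = 3 per group. Dosed iv at 5 mg/kg or ip at 20 mg/kg in ethanol/EL/saline (1:1:18). Plasma sampled at 0, 0.083, 0.167, 0.25, 0.5, 1, 2, 4, 8, 12 and 24 h and centrifuged 12000 rpm for 10 min. Plasma drug measured by HPLC; parameters by PK modelling; mean ± SD.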

MCF7 [5] = test: Induction of apoptosis in human MCF7 cells expressing scrambled siRNA assessed as live cells at 1 uM after 24 hrs by Annexin-V-FITC/propidium iodide staining based flow cytometry (reference value: 97.93%); format: functional
[6] = Half life in Sprague-Dawley rat at 5 mg/kg, iv by HPLC method; format: ADME, organism-based; settings: in vivo; method in brief: as §2
[7] = Clearance in Sprague-Dawley rat at 5 mg/kg, iv by HPLC method; format: ADME, organism-based; settings: in vivo; method in brief: as §2
MCF7 [8] = test: Cell cycle arrest in human MCF7 cells expressing VDR siRNA assessed as accumulation at S phase at 1 uM after 24 hrs by propidium iodide staining based flow cytometry (reference value: 32%); format: functional
MCF7 [9] = test: Cell cycle arrest in human MCF7 cells expressing scrambled siRNA assessed as accumulation at S phase at 1 uM after 24 hrs by propidium iodide staining based flow cytometry (reference value: 29.79%); format: functional
MCF7 [10] = test: Antitumor activity against human MCF7 cells xenografted in Balb/c nude mouse assessed as reduction in tumor growth at 10 mg/kg, ip administered three times a week for three weeks starting from day 7 after tumor cell inoculation; format: functional, organism-based; method in brief: as §1
MCF7 [11] = test: Antitumor activity against human MCF7 cells xenografted in Balb/c nude mouse assessed as increase in Bax expression at 10 mg/kg, ip administered three times a week for three weeks starting from day 7 after tumor cell inoculation by immunohistochemical analysis; format: functional, organism-based
PC-3 = test: Antiproliferative activity against human PC3 cells after 24 hrs by MTT assay; format: functional, cell-based; settings: PC-3, 24 h
MCF7 [12] = test: Cell cycle arrest in human MCF7 cells expressing scrambled siRNA assessed as accumulation at G0/G1 phase at 1 uM after 24 hrs by propidium iodide staining based flow cytometry (reference value: 49.28%); format: functional
[13] = AUC in Sprague-Dawley rat at 20 mg/kg, ip by HPLC method; format: ADME, organism-based; settings: in vivo; method in brief: as §2
[14] = Clearance in Sprague-Dawley rat at 20 mg/kg, ip by HPLC method; format: ADME, organism-based; settings: in vivo; method in brief: as §2
MCF7 [15] = test: Cell cycle arrest in human MCF7 cells expressing VDR siRNA assessed as accumulation at G2/M phase at 1 uM after 24 hrs by propidium iodide staining based flow cytometry (reference value: 17.57%); format: functional
[16] = Half life in Sprague-Dawley rat at 20 mg/kg, ip by HPLC method; format: ADME, organism-based; settings: in vivo; method in brief: as §2
MCF7 [17] = test: Antiproliferative activity against human MCF7 cells expressing VDR siRNA assessed as reduction in BrdU incorporation after 16 hrs by ELISA; format: functional, cell-based; settings: MCF7, 16 h
MCF7 [18] = test: Antitumor activity against human MCF7 cells xenografted in Balb/c nude mouse assessed as increase in p27 expression at 10 mg/kg, ip administered three times a week for three weeks starting from day 7 after tumor cell inoculation by immunohistochemical analysis; format: functional, organism-based
MCF7 [19] = test: Induction of apoptosis in human MCF7 cells assessed as upregulation of p21 expression at 1 uM after 24 hrs by Western blot analysis; format: functional, cell-based
Method in brief: (§3)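 MCF-7 cells treated at 1 µM for 24 h. Lysates resolved by 10% SDS-PAGE and transferred to PVDF. Probed with rabbit anti-p21, anti-p27 and anti-Bax antibodies, with mouse anti-β-actin as loading control. HRP-conjugated secondary antibodies; bands detected on an infrared scanner.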

MCF7 [20] = test: Induction of apoptosis in human MCF7 cells assessed as upregulation of p27 expression at 1 uM after 24 hrs by Western blot analysis; format: functional, cell-based; method in brief: as §3
MCF7 [21] = test: Antitumor activity against human MCF7 cells xenografted in Balb/c nude mouse assessed as increase in p21 expression at 10 mg/kg, ip administered three times a week for three weeks starting from day 7 after tumor cell inoculation by immunohistochemical analysis; format: functional, organism-based
[22] = Mean residence time in Sprague-Dawley rat at 5 mg/kg, iv by HPLC method; format: ADME, organism-based; settings: in vivo; method in brief: as §2
MCF7 [23] = test: Induction of apoptosis in human MCF7 cells expressing VDR siRNA assessed as necrotic cells at 1 uM after 24 hrs by Annexin-V-FITC/propidium iodide staining based flow cytometry (reference value: 0.15%); format: functional
Vitamin D3 receptor = target: T1, Vitamin D3 receptor (Homo sapiens, UniProt P11473); test: Displacement of fluormone VDR red from human full-length VDR after 4 hrs by fluorescence polarization assay
T1 sequence (P11473 whole entry): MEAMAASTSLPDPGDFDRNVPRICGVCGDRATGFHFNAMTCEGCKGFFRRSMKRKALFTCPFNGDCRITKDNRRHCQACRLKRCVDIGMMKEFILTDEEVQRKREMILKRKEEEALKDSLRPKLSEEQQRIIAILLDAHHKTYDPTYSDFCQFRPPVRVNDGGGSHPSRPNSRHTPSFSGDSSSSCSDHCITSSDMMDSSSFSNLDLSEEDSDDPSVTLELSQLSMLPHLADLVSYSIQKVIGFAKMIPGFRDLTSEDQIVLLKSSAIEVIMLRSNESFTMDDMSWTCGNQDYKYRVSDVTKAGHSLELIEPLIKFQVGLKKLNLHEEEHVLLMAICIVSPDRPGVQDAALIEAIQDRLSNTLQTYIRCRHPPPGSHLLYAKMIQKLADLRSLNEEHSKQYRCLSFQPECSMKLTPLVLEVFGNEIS

[24] = Bioavailability in Sprague-Dawley rat at 20 mg/kg, ip by HPLC method; format: ADME, organism-based; settings: in vivo; method in brief: as §2

| Structure (SMILES) | IC50 (MCF7 [1]) [µM] | Activity (MCF7 [2]) [%] | Activity (MCF7 [3]) [%] | IC50 (BXPC-3) [µM] | Activity (Mus musculus) | AUC [4] [ng·h/mL] | Activity (MCF7 [5]) [%] | half-life [6] [h] | clearance [7] [mL/min] | Activity (MCF7 [8]) [%] | Activity (MCF7 [9]) [%] | Activity (MCF7 [10]) | Activity (MCF7 [11]) | IC50 (PC-3) [µM] | Activity (MCF7 [12]) [%] | AUC [13] [ng·h/mL] | CL/F [14] [mL/min] | Activity (MCF7 [15]) [%] | half-life [16] [h] | IC50 (MCF7 [17]) [µM] | further results |
| --- | --- | --- | --- | --- | --- | --- | --- | --- | --- | --- | --- | --- | --- | --- | --- | --- | --- | --- | --- | --- | --- |
| CCN(CC)CCNC(=O)c1cc(C(CC)(CC)c2ccc(OCS(=O)(=O)c3ccccc3)c(C)c2)cn1CC | 2.03 | 0.46 | 0.7 | 4.69 | Non-Toxic | 7470 | 94.96 | 6.6 | 11.2 | 26.36 | 29.66 | Active | Active | 6.08 | 55.96 | 12000 | 27.7 | 19.02 | 7.65 | > 50 | Activity (MCF7 [18]): Active; Activity (MCF7 [19]): Active; Activity (MCF7 [20]): Active; Activity (MCF7 [21]): Active; MRT [22]: 9.72 h; Activity (MCF7 [23]): 0.25%; IC50 (Vitamin D3 receptor): 0.125 µM; bioavailability [24]: 40.3% |
| CCN(CC)CCNC(=O)c1ccc(C(CC)(CC)c2ccc(OCSC)c(C)c2)n1CC | 5.16 | 0.34 | 0.47 | 5.13 | Non-Toxic | 11800 | 94.7 | 4.72 | 7 | 32.42 | 27.95 | Active | Active | 4.01 | 55.26 | 20400 | 16.5 | 16.01 | 10.8 | > 50 | Activity (MCF7 [18]): Active; Activity (MCF7 [19]): Active; Activity (MCF7 [20]): Active; Activity (MCF7 [21]): Active; MRT [22]: 8.08 h; Activity (MCF7 [23]): 0.51%; IC50 (Vitamin D3 receptor): 0.0891 µM; bioavailability [24]: 43.2% |
